According to ChEMBL document CHEMBL2016472, “Identification of NVP-BKM120 as a Potent, Selective, Orally Bioavailable Class I PI3 Kinase Inhibitor for Treating Cancer” (ACS Med Chem Lett, 2011):
Converted amounts (≈) assume the structure as drawn. Each block holds one compound with its values, some of them ahead of it.

How the values were obtained:
[1] = AUC in rat at 20 mg/kg, po; assay type: ADME, organism-based; set-up: dose 20 mg/kg, route oral; conditions: plasma
Procedure, shortened: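 Female CD rats were dosed orally at 20 mg/kg, with a separate 5 mg/kg IV arm. Exposure (AUC) was taken from the plasma profile after the oral dose.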

[2] = Aqueous solubility of the compound; assay type: physicochemical
[3] = Apparent permeability from apical to basal side of human Caco2 cells; assay type: ADME, cell-based; conditions: Caco-2
[4] = Volume of distribution at steady state in rat at 5 mg/kg, iv; assay type: ADME, organism-based; set-up: dose 5 mg/kg, route intravenous; conditions: in vivo, read-out: Vdss
Procedure, shortened: (§1)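 Rat PK used a 5 mg/kg intravenous dose and a 20 mg/kg oral dose.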

[5] = Apparent permeability from basal to apical side of human Caco2 cells; assay type: ADME, cell-based; conditions: Caco-2
[6] = Clearance in rat at 5 mg/kg, iv; assay type: ADME, organism-based; set-up: dose 5 mg/kg, route intravenous; conditions: in vivo
Procedure, shortened: (§2)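 Female CD rats received 5 mg/kg IV (20 mg/kg PO arm). Female CD1 mice received 5 mg/kg IV (10 mg/kg PO arm). Male and female beagles and male cynomolgus monkeys each received 1 mg/kg IV (2 mg/kg PO arm). Clearance and half-life were derived from plasma concentration–time profiles after the IV dose.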

[7] = Solubility of the compound at pH 7; assay type: physicochemical; conditions: buffer
[8] = Intrinsic clearance in rat liver microsomes; assay type: ADME, Microsome; conditions: read-out: CLH
[9] = Intrinsic clearance in human liver microsomes; assay type: ADME, Microsome; conditions: read-out: CLH
[10] = Oral bioavailability in rat at 20 mg/kg; assay type: ADME, organism-based; conditions: in vivo; procedure, shortened: as §1
[11] = Oral bioavailability in rat at 10 mg/kg; assay type: ADME, organism-based; conditions: in vivo
Procedure, shortened: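 Rat PK used a 5 mg/kg intravenous dose and a 10 mg/kg oral dose.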

[12] = AUC in rat at 10 mg/kg, po; assay type: ADME, organism-based; set-up: dose 10 mg/kg, route oral; conditions: plasma
[13] = Clearance in CD1 mouse at 5 mg/kg, iv; assay type: ADME, organism-based; set-up: dose 5 mg/kg, route intravenous; conditions: in vivo; procedure, shortened: as §2
[14] = Volume of distribution at steady state in beagle dog at 1 mg/kg, iv; assay type: ADME, organism-based, Canis lupus familiaris; set-up: dose 1 mg/kg, route intravenous; conditions: in vivo, read-out: Vdss
Procedure, shortened: (§3)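 Male and female beagle dogs were dosed at 1 mg/kg IV and 2 mg/kg PO.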

[15] = Clearance in CD rat at 5 mg/kg, iv; assay type: ADME, organism-based; set-up: dose 5 mg/kg, route intravenous; conditions: in vivo; procedure, shortened: as §2
[16] = Half life in cynomolgus monkey at 1 mg/kg, iv; assay type: ADME, organism-based, Macaca fascicularis; set-up: dose 1 mg/kg, route intravenous; conditions: in vivo; procedure, shortened: as §2
[17] = Oral bioavailability in cynomolgus monkey at 2 mg/kg; assay type: ADME, organism-based, Macaca fascicularis; conditions: in vivo
Procedure, shortened: (§4)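 Male cynomolgus monkeys were dosed at 1 mg/kg IV and 2 mg/kg PO.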

[18] = Clearance in cynomolgus monkey at 1 mg/kg, iv; assay type: ADME, organism-based, Macaca fascicularis; set-up: dose 1 mg/kg, route intravenous; conditions: in vivo; procedure, shortened: as §2
[19] = Volume of distribution at steady state in CD rat at 5 mg/kg, iv; assay type: ADME, organism-based; set-up: dose 5 mg/kg, route intravenous; conditions: in vivo, read-out: Vdss
Procedure, shortened: (§5)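 Female CD rats were dosed at 5 mg/kg IV and 20 mg/kg PO.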

[20] = Dissociation constant, pKa of the compound; assay type: physicochemical
[21] = Drug uptake in tumor in nu/nu mouse xenografted with human A2780 cells at 60 mg/kg, po; assay type: ADME, organism-based, Neoplasm; set-up: dose 60 mg/kg, route oral; conditions: in vivo, read-out: Drug uptake
Procedure, shortened: (§6)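 A2780 tumor-bearing mice received a single oral dose. Tumors and plasma were sampled at 10 h. Tumor pAKT Ser473 was assessed for target modulation, and compound concentrations were measured in plasma and tumor.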

[22] = Drug uptake in tumor in nu/nu mouse xenografted with human A2780 cells at 100 mg/kg, po; assay type: ADME, organism-based, Neoplasm; set-up: dose 100 mg/kg, route oral; conditions: in vivo, read-out: Drug uptake; procedure, shortened: as §6
[23] = Volume of distribution at steady state in CD1 mouse at 5 mg/kg, iv; assay type: ADME, organism-based; set-up: dose 5 mg/kg, route intravenous; conditions: in vivo, read-out: Vdss
Procedure, shortened: (§7)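 Female CD1 mice were dosed at 5 mg/kg IV and 10 mg/kg PO.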

[24] = Half life in beagle dog at 1 mg/kg, iv; assay type: ADME, organism-based, Canis lupus familiaris; set-up: dose 1 mg/kg, route intravenous; conditions: in vivo; procedure, shortened: as §2
Plasma [25] = test: Plasma concentration in nu/nu mouse xenografted with human A2780 cells at 100 mg/kg, po; assay type: ADME, organism-based; set-up: dose 100 mg/kg, route oral; conditions: in vivo
Procedure, shortened: (§8)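 A2780 tumor-bearing mice were given oral doses (3, 10, 60 and 100 mg/kg were examined). Tumor AKT Ser473 phosphorylation and plasma exposure were measured, with the 10 h time point sampled.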

[26] = Oral bioavailability in beagle dog at 2 mg/kg; assay type: ADME, organism-based, Canis lupus familiaris; conditions: in vivo; procedure, shortened: as §3
[27] = Oral bioavailability in CD rat at 20 mg/kg; assay type: ADME, organism-based; conditions: in vivo; procedure, shortened: as §5
[28] = Lipophilicity, log D at pH 7.4; assay type: physicochemical; conditions: buffer
[29] = Half life in CD rat at 5 mg/kg, iv; assay type: ADME, organism-based; set-up: dose 5 mg/kg, route intravenous; conditions: in vivo; procedure, shortened: as §2
[30] = Clearance in beagle dog at 1 mg/kg, iv; assay type: ADME, organism-based, Canis lupus familiaris; set-up: dose 1 mg/kg, route intravenous; conditions: in vivo; procedure, shortened: as §2
[31] = Volume of distribution at steady state in cynomolgus monkey at 1 mg/kg, iv; assay type: ADME, organism-based, Macaca fascicularis; set-up: dose 1 mg/kg, route intravenous; conditions: in vivo, read-out: Vdss; procedure, shortened: as §4
[32] = Half life in CD1 mouse at 5 mg/kg, iv; assay type: ADME, organism-based; set-up: dose 5 mg/kg, route intravenous; conditions: in vivo; procedure, shortened: as §2
[33] = Oral bioavailability in CD1 mouse at 10 mg/kg; assay type: ADME, organism-based; conditions: in vivo; procedure, shortened: as §7
Plasma [34] = test: Plasma concentration in nu/nu mouse xenografted with human A2780 cells at 60 mg/kg, po; assay type: ADME, organism-based; set-up: dose 60 mg/kg, route oral; conditions: in vivo; procedure, shortened: as §8

Compound: Nc1ncc(-c2cc(Nc3cnc4ccccc4c3)nc(N3CCOCC3)n2)cn1
AUC [1]: 7 µM·h

Compound: Nc1ncc(-c2cc(Nc3cnc4ccccc4c3)nc(N3CCOCC3)n2)c(C(F)(F)F)n1
Vd [4]: 2.8 L/kg | AUC [1]: 26 µM·h | clearance [6]: 11 mL/min/kg

Compound: Nc1cc(Cl)c(-c2cc(N3CCOCC3)nc(N3CCOCC3)n2)cn1
bioavailability [10]: 69% | solubility [7]: 45 µM (≈ 17 µg/mL) | microsomal CLint [8]: ≤ 9 µL/min/mg | microsomal CLint [9]: ≤ 9 µL/min/mg | Vd [4]: 1.11 L/kg | AUC [1]: 29 µM·h | clearance [6]: 22 mL/min/kg

Compound: N#Cc1cc(N)ncc1-c1cc(N2CCOCC2)nc(N2CCOCC2)n1
bioavailability [10]: 98% | solubility [7]: 11 µM (≈ 4.04 µg/mL) | microsomal CLint [8]: ≤ 9 µL/min/mg | microsomal CLint [9]: ≤ 9 µL/min/mg | Vd [4]: 1.6 L/kg | AUC [1]: 86 µM·h | clearance [6]: 11 mL/min/kg

Compound: Nc1ncc(-c2cc(N3CCOCC3)nc(N3CCOCC3)n2)c(N)n1
bioavailability [11]: 68% | solubility [7]: 8 µM (≈ 2.87 µg/mL) | microsomal CLint [8]: ≤ 9 µL/min/mg | microsomal CLint [9]: ≤ 9 µL/min/mg | AUC [12]: 64 µM·h | Vd [4]: 4.5 L/kg | clearance [6]: 9 mL/min/kg

The remaining lines, values ahead:

solubility [2]: 0.3 µg/mL (≈ 0.642 µM) | Papp A→B [3]: 1.56 ×10⁻⁶ cm/s | Vd [4]: 2.6 L/kg | Papp B→A [5]: 2.15 ×10⁻⁶ cm/s | AUC [1]: 114 µM·h | clearance [6]: 8 mL/min/kg
Compound: Nc1cc(C(F)(F)F)c(-c2cc(Nc3cnc4ccccc4c3)nc(N3CCOCC3)n2)cn1

solubility [7]: 25 µM (≈ 8.58 µg/mL) | microsomal CLint [8]: ≤ 9 µL/min/mg | microsomal CLint [9]: ≤ 9 µL/min/mg
Compound: Nc1ncc(-c2cc(N3CCOCC3)nc(N3CCOCC3)n2)cn1

bioavailability [10]: 56% | solubility [7]: 22 µM (≈ 7.91 µg/mL) | microsomal CLint [8]: ≤ 9 µL/min/mg | microsomal CLint [9]: ≤ 9 µL/min/mg | Vd [4]: 2.8 L/kg | AUC [1]: 24 µM·h | clearance [6]: 24 mL/min/kg
Compound: Nc1ncc(-c2cc(N3CCOCC3)nc(N3CCOCC3)n2)c(=O)[nH]1

bioavailability [10]: 83% | solubility [7]: 61 µM (≈ 25.1 µg/mL) | microsomal CLint [8]: ≤ 9 µL/min/mg | microsomal CLint [9]: ≤ 9 µL/min/mg | Vd [4]: 2.1 L/kg | AUC [1]: 62 µM·h | clearance [6]: 11 mL/min/kg
Compound: Nc1ncc(-c2cc(N3CCOCC3)nc(N3CCOCC3)n2)c(C(F)(F)F)n1

clearance [13]: 11 mL/min/kg | bioavailability [10]: 50% | Vd [14]: 3.1 L/kg | clearance [15]: 3 mL/min/kg | solubility [7]: 132 µM (≈ 54.2 µg/mL) | microsomal CLint [8]: ≤ 9 µL/min/mg | microsomal CLint [9]: ≤ 9 µL/min/mg | half-life [16]: 3.6 h | bioavailability [17]: 44% | Vd [4]: 3.1 L/kg | clearance [18]: 13 mL/min/kg | Vd [19]: 3.1 L/kg | pKa [20]: 5.1 | concentration [21]: 2000 nM | concentration [22]: 2000 nM | Vd [23]: 1.4 L/kg | half-life [24]: 6.6 h | concentration (Plasma [25]): 2000 nM | bioavailability [26]: > 100% | bioavailability [27]: 50% | logD [28]: 2.9 | AUC [1]: 178 µM·h | half-life [29]: 11 h | clearance [30]: 7.3 mL/min/kg | Vd [31]: 3.1 L/kg | half-life [32]: 1.6 h | clearance [6]: 3 mL/min/kg | bioavailability [33]: 71% | concentration (Plasma [34]): 2000 nM
Compound: Nc1cc(C(F)(F)F)c(-c2cc(N3CCOCC3)nc(N3CCOCC3)n2)cn1 [BUPARLISIB]
